Measurements: article PMC8646148 (Bioorganic chemistry, 2021)

Legend:
[1] = molecular target: T1, PXR (Homo sapiens, UniProt O75469); experiment: PXR reporter gene assay in LS180 cells transfected with pSG5-hPXR and p3A4-luc; format: cell-based; details: for PXR antagonist effect: antagonist mode, in the presence of RIF 10 μM, 24 h
T1 sequence (O75469 1-434): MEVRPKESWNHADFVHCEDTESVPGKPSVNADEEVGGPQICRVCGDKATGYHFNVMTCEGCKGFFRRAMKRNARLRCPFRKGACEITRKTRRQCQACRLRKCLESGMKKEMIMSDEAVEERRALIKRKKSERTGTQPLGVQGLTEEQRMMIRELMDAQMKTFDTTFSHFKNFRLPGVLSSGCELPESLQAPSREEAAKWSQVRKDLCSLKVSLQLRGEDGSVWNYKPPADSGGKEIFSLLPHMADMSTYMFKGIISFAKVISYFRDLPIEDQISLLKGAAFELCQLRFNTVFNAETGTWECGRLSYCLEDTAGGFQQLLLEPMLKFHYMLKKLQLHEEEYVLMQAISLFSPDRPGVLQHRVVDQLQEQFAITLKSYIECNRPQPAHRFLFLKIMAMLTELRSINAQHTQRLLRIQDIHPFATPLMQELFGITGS
Outline: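 LS180 cells were lipofected transiently with pSG5-hPXR and p3A4-luc, then treated 24 h with test compound at up to 50 μM in DMSO 0.1% v/v. Agonist mode had no rifampicin; antagonist mode had RIF 10 μM. Luciferase was read after lysis. Antagonist data are % of the 10 μM RIF maximum. Four technical replicates, three consecutive passages.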

[2] = molecular target: T2, AhR (Homo sapiens, UniProt P35869); experiment: AhR reporter gene assay in stably transfected AZ-AHR cells; format: cell-based; details: 24 h; for Inhibition of TCDD-inducible luciferase activity: antagonist mode, TCDD 5 nM, attributed to cytotoxicity; for AhR agonistic activity: agonist mode, AZ-AHR cells
T2 sequence (P35869 11-848): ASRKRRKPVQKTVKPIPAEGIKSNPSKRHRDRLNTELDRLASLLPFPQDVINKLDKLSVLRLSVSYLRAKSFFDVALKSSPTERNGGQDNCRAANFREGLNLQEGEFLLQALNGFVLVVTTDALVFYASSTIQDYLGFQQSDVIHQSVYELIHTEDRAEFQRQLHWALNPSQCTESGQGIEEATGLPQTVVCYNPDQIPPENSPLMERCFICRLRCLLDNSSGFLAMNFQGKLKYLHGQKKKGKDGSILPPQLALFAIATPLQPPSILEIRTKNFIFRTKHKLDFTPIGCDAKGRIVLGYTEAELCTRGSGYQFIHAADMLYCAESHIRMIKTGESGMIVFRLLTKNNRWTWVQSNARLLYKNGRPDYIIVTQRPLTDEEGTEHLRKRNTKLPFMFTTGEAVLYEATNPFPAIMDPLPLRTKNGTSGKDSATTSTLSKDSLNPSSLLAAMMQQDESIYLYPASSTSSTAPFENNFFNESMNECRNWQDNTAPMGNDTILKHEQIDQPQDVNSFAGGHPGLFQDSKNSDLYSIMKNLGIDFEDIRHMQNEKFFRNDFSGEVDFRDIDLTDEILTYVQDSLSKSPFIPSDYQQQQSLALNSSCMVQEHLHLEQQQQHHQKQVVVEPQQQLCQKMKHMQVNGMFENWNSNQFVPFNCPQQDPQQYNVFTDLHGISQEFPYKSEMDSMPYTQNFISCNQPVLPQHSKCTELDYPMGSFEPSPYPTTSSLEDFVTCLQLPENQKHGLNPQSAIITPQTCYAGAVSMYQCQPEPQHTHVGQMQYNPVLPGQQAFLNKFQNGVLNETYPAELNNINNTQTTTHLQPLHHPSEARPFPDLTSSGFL
Outline: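 AZ-AHR human hepatoma cells stably carrying an AhR-responsive luciferase reporter were exposed for 24 h to test compound at up to 50 μM (vehicle DMSO 0.1% v/v). Agonist mode was run without TCDD; antagonist mode with TCDD 5 nM. Lysed cells were read for luciferase. Agonist data are fold over negative control; antagonist data are % of the 5 nM TCDD maximum. Four wells per treatment, three consecutive passages.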

[3] = system: LS180 cells; experiment: MTT test in LS180 cells; format: cell-based, human; details: 50 μM, 24 h
Outline: (§1)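 MTT viability was run alongside the reporter assays in AZ-AHR cells and in PXR-transfected LS180 cells. Exposure was 24 h to test compound at up to 50 μM, with vehicle DMSO 0.1% v/v. Results are given as % viability. Four technical replicates per treatment, across three consecutive cell passages.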

[4] = system: AZ-AHR cells; experiment: MTT test in AZ-AHR cells; format: cell-based, human; details: 24 h, up to 50 μM
Outline: as §1

[5] = system: MDR1 mRNA; experiment: qRT-PCR of MDR1 in intestinal adenocarcinoma cells; format: cell-based, human; details: 24 h; for Induction of MDR1 mRNA: LS174T, LS174T+PXR and LS180+PXR cells; for Induction of MDR1 mRNA in PXR-KO cells: PXR-KO LS174T cells
Outline: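 Four intestinal models were used: LS174T wild-type, a CRISPR-Cas9 PXR-knockout LS174T line, and LS174T and LS180 cells transiently transfected with a human PXR expression vector. Cells were treated 24 h with test compound at 10 μM (DMSO 0.1% v/v), alongside TCDD 10 nM or RIF 10 μM. MDR1 mRNA was measured by qRT-PCR normalized to GAPDH. Three consecutive passages, one well per treatment.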

[6] = system: CYP1A1 mRNA; experiment: qRT-PCR of CYP1A1 in primary human hepatocytes; format: cell-based; details: human hepatocytes from five donors, 10 μM, 24 h
Outline: (§2)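 Long-term monolayer primary human hepatocytes came from five male donors aged 43–89 years. They were treated 24 h with test compound at 10 μM, with vehicle DMSO 0.1% v/v and reference ligands TCDD 10 nM and RIF 10 μM. Total RNA was extracted with TRI Reagent, and mRNA was measured by probe-based qRT-PCR normalized to GAPDH. Statistics: one-way ANOVA, with 2-fold induction as threshold.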

[7] = system: CYP1A2 mRNA; experiment: qRT-PCR of CYP1A2 in primary human hepatocytes; format: cell-based; details: human hepatocytes from five donors, 10 μM, 24 h
Outline: as §2

[8] = system: CYP3A4 mRNA; experiment: qRT-PCR of CYP3A4 in primary human hepatocytes; format: cell-based; details: five hepatocyte cultures, 10 μM, 24 h
[9] = molecular target: T3, ligand-binding domain of human PXR (Homo sapiens, UniProt O75469); experiment: LanthaScreen TR-FRET PXR
T3 sequence (O75469 146-433 limits assumed): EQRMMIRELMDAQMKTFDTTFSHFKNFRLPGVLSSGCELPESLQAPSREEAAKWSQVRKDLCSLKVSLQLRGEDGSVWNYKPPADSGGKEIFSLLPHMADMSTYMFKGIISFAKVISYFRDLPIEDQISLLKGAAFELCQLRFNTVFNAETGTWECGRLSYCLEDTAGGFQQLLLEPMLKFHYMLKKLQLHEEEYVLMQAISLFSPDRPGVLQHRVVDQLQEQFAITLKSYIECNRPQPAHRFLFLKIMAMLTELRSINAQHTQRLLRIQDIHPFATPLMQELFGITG
Outline: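 LanthaScreen TR-FRET competitive binding used the human PXR ligand-binding domain and measured displacement of a fluorescent ligand. The signal was the emission ratio 520 nm/495 nm, plotted against test compound concentration. IC50 came from interpolated sigmoidal 4PL variable-slope curves. Quadruplicate wells; at least four independent experiments. Positive control: SR12813 at 100 μM.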

[10] = system: CYP3A11 mRNA; experiment: CYP3A11 gene expression in tissues of mice expressing the human PXR transgene; format: in vivo, mice expressing the human PXR gene (hPXR)
Outline: (§3)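 Humanized hPXR mice (C57BL/6 background, 6–10 weeks) received 10% DMSO or test compound in 3 or 5 doses of 500 μM each, 12 h apart. Groups had n = 3 (1 male, 2 females). Small intestine, large intestine and liver were assayed by qRT-PCR for CYP3A11 and MDR1a mRNA. Analysis: unpaired multiple t-tests with Holm-Sidak correction, α = 0.05, and a ≥2-fold induction criterion.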

[11] = system: MDR1a mRNA; experiment: MDR1a gene expression in tissues of mice expressing the human PXR transgene; format: in vivo, mice expressing the human PXR gene (hPXR)
Outline: as §3

[12] = molecular target: T1, PXR; details: ref [21]; cited from earlier work
[13] = system: CYP3A11 mRNA; details: PXR target genes CYP3A11 and MDR1a; depending on the dose schedule; ref [21]; cited from earlier work
[14] = system: MDR1 mRNA; experiment: qRT-PCR of MDR1 in primary human hepatocytes; format: cell-based; details: five hepatocyte cultures, RIF 10 μM, 24 h
[15] = liver, large and small intestine, 3 or 5 doses (500 μM/dose), 12 h interval

EC50 [1] [nM]	PXR antagonist effect [1]	Induction of MDR1 mRNA in PXR-KO cells [5]	IC50 [9] [nM]	AhR agonistic activity [2]	SMILES	Inhibition of TCDD-inducible luciferase activity [2]	Cytotoxicity (MTT) [3]	Cytotoxicity in AZ-AHR cells [4]	Induction of MDR1 mRNA [5]	also measured
~800	Dose-dependent antagonist effects	no effects	–	–	O=C(c1ccn2ccnc2c1)c1cc2ccccc2n1S(=O)(=O)c1ccccc1 [CVK-016, imidazo[1,2-a]pyridin-7-yl(1-(phenylsulfonyl)-1H-indol-2-yl)methanone]	Dose-dependent inhibition	slightly cytotoxic	cytotoxic effects	Dose-dependent induction	Induction of hepatic CYP1A1 mRNA [6]: significantly induced; Induction of hepatic CYP1A2 mRNA [7]: significantly induced
~800	Dose-dependent antagonist effects	no effects	920	–	C#CCC(O)(c1ccn2ccnc2c1)c1cc2ccccc2n1S(=O)(=O)c1ccccc1 (stereo not shown) [CVK-021, 1-(imidazo[1,2-a]pyridin-7-yl)-1-(1-(phenylsulfonyl)-1H-indol-2-yl)but-3-yn-1-ol]	Dose-dependent inhibition	slightly cytotoxic	cytotoxic effects	Dose-dependent induction	Induction of CYP3A4 mRNA in human hepatocytes [8]: significantly induced CYP3A4 mRNA in all five human hepatocytes cultures; CYP3A11 gene expression ([10]; 3-dose and 5-dose study): not affected; Induction (≥ 2) of mean CYP3A11 mRNA expression [10, 15]: no significant induction; MDR1a gene expression, Figure 7A ([11]; large and small intestines): increased gene expression; MDR1a gene expression, Figure 7B ([11]; liver and large intestine): increased gene expression; Induction (≥ 2) of mean MDR1a mRNA expression [11, 15]: no significant induction
–	–	–	–	–	C#CCC(O)(c1ccncc1)c1cc2ccccc2n1S(=O)(=O)c1ccccc1 (stereo not shown) [FKK6, 1-(1-(phenylsulfonyl)-1H-indol-2-yl)-1-(pyridin-4-yl)but-3-yn-1-ol]	–	–	–	–	PXR versus AhR agonist selectivity [12]: selective PXR agonist; Induction of PXR target genes in mouse intestines or liver [13]: robustly induced
7500	–	–	8590	strong	C#CCC(O)(c1ccncc1)c1cc2ccccc2[nH]1 (stereo not shown) [CVK-003, 1-(1H-indol-2-yl)-1-(pyridin-4-yl)but-3-yn-1-ol]	–	–	–	–	–
–	–	–	–	–	CO[C@H]1/C=C/O[C@@]2(C)Oc3c(C)c(O)c4c(O)c(c(/C=N/N5CCN(C)CC5)c(O)c4c3C2=O)NC(=O)/C(C)=C\C=C\[C@H](C)[C@H](O)[C@@H](C)[C@@H](O)[C@@H](C)[C@H](OC(C)=O)[C@@H]1C [rifampicin]	–	–	–	–	Induction of MDR1 mRNA in human hepatocytes [14]: induction only by rifampicin and only in three hepatocytes cultures
~800	Dose-dependent antagonist effects	no effects	–	moderate	O=S(=O)(c1ccccc1)n1c(C(O)c2ccn3ccnc3c2)cc2ccccc21 (stereo not shown) [CVK-017, imidazo[1,2-a]pyridin-7-yl(1-(phenylsulfonyl)-1H-indol-2-yl)methanol]	Dose-dependent inhibition	slightly cytotoxic	cytotoxic effects	Dose-dependent induction	–
